Consider 3 compounds from ChEMBL document CHEMBL4118021, “Studies of TAK1-centered polypharmacology with novel covalent TAK1 inhibitors” (Bioorg Med Chem, 2017).

Assay [1] deals with Large ribosomal subunit protein bL12m (Homo sapiens) (UniProt P52815). Kind of assay: Binding affinity to MRPL12 in human NCI-H358 cells at 1 uM by mass spectrometry based pull down assay. Format: cell-based.
Assay [2] concerns the target WD repeat and HMG-box DNA-binding protein 1 (Homo sapiens) (UniProt O75717). Kind of assay: Binding affinity to WDHD1 in human NCI-H23 cells at 1 uM by mass spectrometry based pull down assay. Format: cell-based.
For assay [3], the target named is Trifunctional enzyme subunit alpha, mitochondrial (Homo sapiens) (UniProt P40939). Kind of assay: Binding affinity to HADHA in human NCI-H358 cells at 1 uM by mass spectrometry based pull down assay. Format: cell-based.
Assay [4] addresses Inosine-5'-monophosphate dehydrogenase 2 (Homo sapiens) (UniProt P12268). Kind of assay: Binding affinity to IMPDH2 in human NCI-H358 cells at 1 uM by mass spectrometry based pull down assay. Format: cell-based.
Assay [5] concerns the target Amidophosphoribosyltransferase (Homo sapiens) (UniProt Q06203). Put plainly: Binding affinity to PPAT in human NCI-H23 cells at 1 uM by mass spectrometry based pull down assay. Format: cell-based.
In assay [6] the target is Low molecular weight phosphotyrosine protein phosphatase (Homo sapiens) (UniProt P24666). Put plainly: Binding affinity to ACP1 in human NCI-H358 cells at 1 uM by mass spectrometry based pull down assay. Format: cell-based. In short, it runs like this:
(§1)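 NCI-H23 or NCI-H358 cells were grown and lysed. Lysates were incubated overnight at 4 °C with 1 μM biotinylated covalent probe or DMSO, then pulled down on streptavidin beads. Proteins were run on polyacrylamide gels and stained with Coomassie. Bands were excised, digested and identified by mass spectrometry.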

Assay [7] deals with AH receptor-interacting protein (Homo sapiens) (UniProt O00170). Kind of assay: Binding affinity to AIP in human NCI-H23 cells at 1 uM by mass spectrometry based pull down assay. The class given is cell-based. In a few lines:
as §1

In assay [8] the target is Constitutive coactivator of PPAR-gamma-like protein 1 (Homo sapiens) (UniProt Q9NZB2). Put plainly: Binding affinity to FAM120A in human NCI-H358 cells at 1 uM by mass spectrometry based pull down assay. The class given is cell-based.
Assay [9] deals with Interleukin-1 receptor-associated kinase 1 (Homo sapiens) (UniProt P51617). Kind of assay: Binding affinity to IRAK1 in human NCI-H23 cells at 1 uM by mass spectrometry based pull down assay. Format: cell-based.
Assay [10] has as its target Polyadenylate-binding protein 4 (Homo sapiens) (UniProt Q13310). Put plainly: Binding affinity to PABPC4 in human NCI-H23 cells at 1 uM by mass spectrometry based pull down assay. The class given is cell-based.
For assay [11], the target named is DNA replication licensing factor MCM6 (Homo sapiens) (UniProt Q14566). Kind of assay: Binding affinity to MCM6 in human NCI-H23 cells at 1 uM by mass spectrometry based pull down assay. Format: cell-based.
Assay [12] has as its target Thioredoxin reductase 1, cytoplasmic (Homo sapiens) (UniProt Q16881). Put plainly: Binding affinity to TXNRD1 in human NCI-H358 cells at 1 uM by mass spectrometry based pull down assay. Format: cell-based.
For assay [13], the target named is Small ribosomal subunit protein eS6 (Homo sapiens) (UniProt P62753). Put plainly: Binding affinity to RPS6 in human NCI-H23 cells at 1 uM by mass spectrometry based pull down assay. The class given is cell-based.
For assay [14], the target named is Trifunctional enzyme subunit alpha, mitochondrial (Homo sapiens) (UniProt P40939). Kind of assay: Binding affinity to HADHA in human NCI-H23 cells at 1 uM by mass spectrometry based pull down assay. Format: cell-based.
Assay [15] addresses Leucine-rich PPR motif-containing protein, mitochondrial (Homo sapiens) (UniProt P42704). Put plainly: Binding affinity to LRPPRC in human NCI-H358 cells at 1 uM by mass spectrometry based pull down assay. Format: cell-based.
For assay [16], the target named is F-actin-capping protein subunit beta (Homo sapiens) (UniProt P47756). Put plainly: Binding affinity to CAPZB in human NCI-H23 cells at 1 uM by mass spectrometry based pull down assay. The class given is cell-based.
Assay [17] addresses (E3-independent) E2 ubiquitin-conjugating enzyme (Homo sapiens) (UniProt Q9C0C9). Kind of assay: Binding affinity to UBE2O in human NCI-H358 cells at 1 uM by mass spectrometry based pull down assay. Format: cell-based.
In assay [18] the target is Signal transducer and activator of transcription 1-alpha/beta (Homo sapiens) (UniProt P42224). Kind of assay: Binding affinity to STAT1 in human NCI-H358 cells at 1 uM by mass spectrometry based pull down assay. Format: cell-based.
Assay [19] deals with Cysteine and glycine-rich protein 1 (Homo sapiens) (UniProt P21291). Put plainly: Binding affinity to CSRP1 in human NCI-H23 cells at 1 uM by mass spectrometry based pull down assay. Format: cell-based.
Another assay relates to NCI-H23. Kind of assay: Binding affinity to PSMA5 in human NCI-H23 cells at 1 uM by mass spectrometry based pull down assay. Format: cell-based.
For assay [20], the target named is RuvB-like 2 (Homo sapiens) (UniProt Q9Y230). Kind of assay: Binding affinity to RUVBL2 in human NCI-H23 cells at 1 uM by mass spectrometry based pull down assay. Format: cell-based.
For assay [21], the target named is Bifunctional glutamate/proline--tRNA ligase (Homo sapiens) (UniProt P07814). Put plainly: Binding affinity to EPRS in human NCI-H358 cells at 1 uM by mass spectrometry based pull down assay. The class given is cell-based.
Assay [22] addresses Multifunctional protein CAD (Homo sapiens) (UniProt P27708). Kind of assay: Binding affinity to CAD in human NCI-H358 cells at 1 uM by mass spectrometry based pull down assay. The class given is cell-based.
Assay [23] deals with Poly(rC)-binding protein 1 (Homo sapiens) (UniProt Q15365). Put plainly: Binding affinity to PCBP1 in human NCI-H358 cells at 1 uM by mass spectrometry based pull down assay. Format: cell-based.
Assay [24] addresses Serine hydroxymethyltransferase, mitochondrial (Homo sapiens) (UniProt P34897). Put plainly: Binding affinity to SHMT2 in human NCI-H358 cells at 1 uM by mass spectrometry based pull down assay. The class given is cell-based.
The target in assay [25] is Aldehyde dehydrogenase family 16 member A1 (Homo sapiens) (UniProt Q8IZ83). Put plainly: Binding affinity to ALDH16A1 in human NCI-H358 cells at 1 uM by mass spectrometry based pull down assay. Format: cell-based. In short, it runs like this: as §1
A further assay concerns the target Beclin-1 (Homo sapiens) (UniProt Q14457). Kind of assay: Binding affinity to BECN1 in human NCI-H23 cells at 1 uM by mass spectrometry based pull down assay. Format: cell-based.
Assay [26] concerns the target Ubiquitin carboxyl-terminal hydrolase 5 (Homo sapiens) (UniProt P45974). Kind of assay: Binding affinity to USP5 in human NCI-H23 cells at 1 uM by mass spectrometry based pull down assay. The class given is cell-based.
In assay [27] the target is Histone H2B type 2-F (Homo sapiens) (UniProt Q5QNW6). Kind of assay: Binding affinity to HIST2H2BF in human NCI-H23 cells at 1 uM by mass spectrometry based pull down assay. The class given is cell-based.
In assay [28] the target is Dihydropyrimidinase-related protein 2 (Homo sapiens) (UniProt Q16555). Put plainly: Binding affinity to DPYSL2 in human NCI-H23 cells at 1 uM by mass spectrometry based pull down assay. The class given is cell-based.
The target of assay [29] is Vascular endothelial growth factor receptor 2 (Homo sapiens) (UniProt P35968). Put plainly: Inhibition of human VEGFR2 (787 to 1253 residues) expressed in mammalian expression system assessed as enzyme activity at 1 uM by KINOMEScan assay relative to control. Also on record: scale not given: the % may be the effect or the level left. In short, it runs like this:
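In vitro ATP-site competition binding assay across a panel of 456 kinases, with compound tested at 1 and 10 μM.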

For assay [30], the target named is Peripheral plasma membrane protein CASK (Homo sapiens) (UniProt O14936). Put plainly: Inhibition of CASK in human SKCO1 cells at 1 uM after 4 hrs using biotin labeled ETGQQFAVKIVDVAK probe by mass-spectrometric analysis relative to control. The class given is cell-based.

Activity calls are given as the source filed them. The rule behind the calls is not given here.

Trifunctional enzyme subunit alpha, mitochondrial (Homo sapiens), sequence (P40939 whole entry): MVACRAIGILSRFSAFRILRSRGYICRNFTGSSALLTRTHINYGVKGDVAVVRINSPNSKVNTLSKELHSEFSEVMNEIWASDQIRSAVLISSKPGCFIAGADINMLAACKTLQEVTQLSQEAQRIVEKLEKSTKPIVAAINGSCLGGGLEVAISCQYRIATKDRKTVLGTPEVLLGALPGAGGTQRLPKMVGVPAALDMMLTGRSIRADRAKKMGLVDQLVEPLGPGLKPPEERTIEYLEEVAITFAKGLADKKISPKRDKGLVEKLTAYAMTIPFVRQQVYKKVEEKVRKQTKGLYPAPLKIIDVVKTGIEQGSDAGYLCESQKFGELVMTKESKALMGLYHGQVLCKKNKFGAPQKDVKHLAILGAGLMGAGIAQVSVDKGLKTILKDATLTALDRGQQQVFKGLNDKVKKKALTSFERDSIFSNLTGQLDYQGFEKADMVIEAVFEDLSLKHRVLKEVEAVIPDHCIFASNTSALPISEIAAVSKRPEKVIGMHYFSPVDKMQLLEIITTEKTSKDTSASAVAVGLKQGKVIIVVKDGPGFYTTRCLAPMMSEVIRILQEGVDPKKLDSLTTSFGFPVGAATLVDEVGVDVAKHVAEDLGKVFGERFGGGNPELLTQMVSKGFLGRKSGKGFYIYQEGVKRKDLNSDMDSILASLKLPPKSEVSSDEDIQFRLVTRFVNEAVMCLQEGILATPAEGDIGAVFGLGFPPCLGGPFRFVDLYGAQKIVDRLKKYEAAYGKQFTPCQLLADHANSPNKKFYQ
Thioredoxin reductase 1, cytoplasmic (Homo sapiens), sequence (Q16881 whole entry): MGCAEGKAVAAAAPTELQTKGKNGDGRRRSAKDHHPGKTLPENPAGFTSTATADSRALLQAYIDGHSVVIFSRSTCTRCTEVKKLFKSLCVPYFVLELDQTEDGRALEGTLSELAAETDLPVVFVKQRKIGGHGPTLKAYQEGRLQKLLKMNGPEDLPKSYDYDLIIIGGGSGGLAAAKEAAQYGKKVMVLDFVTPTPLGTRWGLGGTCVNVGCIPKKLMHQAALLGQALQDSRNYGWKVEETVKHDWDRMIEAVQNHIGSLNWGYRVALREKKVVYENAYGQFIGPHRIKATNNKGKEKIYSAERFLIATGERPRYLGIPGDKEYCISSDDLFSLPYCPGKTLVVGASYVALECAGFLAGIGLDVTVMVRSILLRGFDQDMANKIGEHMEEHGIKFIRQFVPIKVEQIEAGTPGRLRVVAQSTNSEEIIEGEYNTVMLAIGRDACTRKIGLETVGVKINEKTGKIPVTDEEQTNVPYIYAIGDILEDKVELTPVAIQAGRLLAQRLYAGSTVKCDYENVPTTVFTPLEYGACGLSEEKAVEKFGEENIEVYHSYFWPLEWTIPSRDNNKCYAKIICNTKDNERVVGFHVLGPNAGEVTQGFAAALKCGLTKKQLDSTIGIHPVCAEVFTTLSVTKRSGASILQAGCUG
WD repeat and HMG-box DNA-binding protein 1 (Homo sapiens), sequence (O75717 whole entry): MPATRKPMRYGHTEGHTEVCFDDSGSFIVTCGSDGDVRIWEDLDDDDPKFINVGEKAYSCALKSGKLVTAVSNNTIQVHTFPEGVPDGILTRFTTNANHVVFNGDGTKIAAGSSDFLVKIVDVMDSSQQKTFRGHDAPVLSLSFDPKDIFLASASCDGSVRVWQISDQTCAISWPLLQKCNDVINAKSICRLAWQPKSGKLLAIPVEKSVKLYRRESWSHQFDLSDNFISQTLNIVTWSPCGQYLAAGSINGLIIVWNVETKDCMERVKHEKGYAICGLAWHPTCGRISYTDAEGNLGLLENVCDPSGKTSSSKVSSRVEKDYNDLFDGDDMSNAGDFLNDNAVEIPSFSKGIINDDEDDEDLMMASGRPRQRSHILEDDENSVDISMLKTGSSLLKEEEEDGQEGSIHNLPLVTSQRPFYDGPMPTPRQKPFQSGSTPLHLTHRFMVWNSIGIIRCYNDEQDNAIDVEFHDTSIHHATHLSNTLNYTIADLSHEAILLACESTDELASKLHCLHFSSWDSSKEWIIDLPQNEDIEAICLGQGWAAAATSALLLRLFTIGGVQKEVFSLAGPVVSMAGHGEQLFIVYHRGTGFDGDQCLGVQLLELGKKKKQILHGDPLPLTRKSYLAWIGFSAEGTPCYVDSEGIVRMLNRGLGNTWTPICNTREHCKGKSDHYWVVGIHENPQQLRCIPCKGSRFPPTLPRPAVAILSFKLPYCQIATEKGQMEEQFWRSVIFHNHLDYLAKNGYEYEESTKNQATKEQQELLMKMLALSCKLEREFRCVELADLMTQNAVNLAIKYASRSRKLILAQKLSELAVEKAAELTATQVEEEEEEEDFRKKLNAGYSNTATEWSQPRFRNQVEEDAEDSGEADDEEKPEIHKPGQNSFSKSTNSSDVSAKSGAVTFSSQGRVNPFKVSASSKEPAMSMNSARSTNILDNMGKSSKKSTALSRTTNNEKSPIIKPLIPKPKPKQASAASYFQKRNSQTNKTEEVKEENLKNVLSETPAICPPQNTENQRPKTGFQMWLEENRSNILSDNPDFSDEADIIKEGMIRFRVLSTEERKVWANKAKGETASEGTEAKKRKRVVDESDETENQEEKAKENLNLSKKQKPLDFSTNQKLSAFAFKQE
RuvB-like 2 (Homo sapiens), sequence (Q9Y230 whole entry): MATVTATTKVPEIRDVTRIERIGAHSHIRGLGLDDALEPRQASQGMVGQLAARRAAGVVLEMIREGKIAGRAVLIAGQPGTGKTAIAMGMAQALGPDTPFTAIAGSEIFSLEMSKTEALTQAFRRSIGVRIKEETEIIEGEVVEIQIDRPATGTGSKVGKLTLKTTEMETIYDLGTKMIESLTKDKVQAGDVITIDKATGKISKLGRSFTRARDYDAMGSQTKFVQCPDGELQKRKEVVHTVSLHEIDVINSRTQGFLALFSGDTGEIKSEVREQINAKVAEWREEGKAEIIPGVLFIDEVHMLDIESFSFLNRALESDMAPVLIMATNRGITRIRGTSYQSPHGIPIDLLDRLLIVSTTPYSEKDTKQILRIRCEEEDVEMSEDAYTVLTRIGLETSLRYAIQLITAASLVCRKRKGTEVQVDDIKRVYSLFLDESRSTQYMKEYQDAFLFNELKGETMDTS
Aldehyde dehydrogenase family 16 member A1 (Homo sapiens), sequence (Q8IZ83 whole entry): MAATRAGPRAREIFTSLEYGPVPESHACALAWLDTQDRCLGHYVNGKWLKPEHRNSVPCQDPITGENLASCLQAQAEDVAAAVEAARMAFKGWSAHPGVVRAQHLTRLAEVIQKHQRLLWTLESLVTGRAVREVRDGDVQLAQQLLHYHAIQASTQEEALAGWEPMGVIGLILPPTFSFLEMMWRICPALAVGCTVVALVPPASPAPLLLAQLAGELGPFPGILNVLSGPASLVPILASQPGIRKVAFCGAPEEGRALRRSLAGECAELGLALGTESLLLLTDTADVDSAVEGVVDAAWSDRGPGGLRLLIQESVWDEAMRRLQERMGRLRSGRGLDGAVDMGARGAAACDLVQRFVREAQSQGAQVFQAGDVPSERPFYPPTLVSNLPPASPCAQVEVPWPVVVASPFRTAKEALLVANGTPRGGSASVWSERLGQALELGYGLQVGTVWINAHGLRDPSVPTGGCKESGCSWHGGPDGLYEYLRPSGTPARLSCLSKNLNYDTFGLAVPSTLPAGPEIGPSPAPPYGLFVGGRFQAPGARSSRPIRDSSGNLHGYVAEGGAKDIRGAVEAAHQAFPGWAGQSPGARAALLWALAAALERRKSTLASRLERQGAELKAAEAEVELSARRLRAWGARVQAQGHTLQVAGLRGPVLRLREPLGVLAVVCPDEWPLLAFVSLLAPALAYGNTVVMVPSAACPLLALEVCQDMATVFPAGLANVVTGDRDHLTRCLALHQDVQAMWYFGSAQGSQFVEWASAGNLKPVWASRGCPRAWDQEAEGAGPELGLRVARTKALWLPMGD
Beclin-1 (Homo sapiens), sequence (Q14457 whole entry): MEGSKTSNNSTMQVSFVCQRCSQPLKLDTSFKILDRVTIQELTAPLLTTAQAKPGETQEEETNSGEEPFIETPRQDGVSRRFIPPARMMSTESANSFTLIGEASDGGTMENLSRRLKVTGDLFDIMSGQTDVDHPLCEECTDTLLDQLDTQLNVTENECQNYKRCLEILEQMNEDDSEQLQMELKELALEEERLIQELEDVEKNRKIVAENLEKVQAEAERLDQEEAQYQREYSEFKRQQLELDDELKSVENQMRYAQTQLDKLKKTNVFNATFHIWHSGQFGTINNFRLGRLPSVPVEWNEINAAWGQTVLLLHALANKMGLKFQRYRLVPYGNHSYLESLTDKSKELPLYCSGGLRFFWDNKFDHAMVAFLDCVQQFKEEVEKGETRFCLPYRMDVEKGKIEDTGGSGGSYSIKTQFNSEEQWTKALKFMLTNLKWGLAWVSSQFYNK
Poly(rC)-binding protein 1 (Homo sapiens), sequence (Q15365 whole entry): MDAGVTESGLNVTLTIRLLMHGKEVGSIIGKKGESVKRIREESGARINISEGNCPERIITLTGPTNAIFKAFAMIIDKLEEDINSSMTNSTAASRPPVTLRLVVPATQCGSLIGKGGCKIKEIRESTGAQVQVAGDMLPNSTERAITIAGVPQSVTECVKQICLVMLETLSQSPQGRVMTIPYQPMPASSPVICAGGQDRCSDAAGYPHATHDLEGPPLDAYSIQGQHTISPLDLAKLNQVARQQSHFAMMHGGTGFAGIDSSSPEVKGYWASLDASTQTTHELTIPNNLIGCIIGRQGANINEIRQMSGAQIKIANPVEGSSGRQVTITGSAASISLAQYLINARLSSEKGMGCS
F-actin-capping protein subunit beta (Homo sapiens), sequence (P47756 whole entry): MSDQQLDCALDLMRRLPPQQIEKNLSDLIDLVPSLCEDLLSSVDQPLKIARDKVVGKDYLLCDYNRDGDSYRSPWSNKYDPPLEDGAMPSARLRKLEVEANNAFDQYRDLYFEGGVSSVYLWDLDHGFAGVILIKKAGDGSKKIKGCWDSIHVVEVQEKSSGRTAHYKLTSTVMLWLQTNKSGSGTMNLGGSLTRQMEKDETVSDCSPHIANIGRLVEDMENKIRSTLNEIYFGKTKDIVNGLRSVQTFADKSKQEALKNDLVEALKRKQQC

As to `C=CC(=O)Nc1ccccc1Nc1nc(Nc2ccc(N3CCN(CCOCCOCCOCCNC(=O)CCCC[C@@H]4SC[C@@H]5NC(=O)N[C@@H]54)CC3)cc2)ncc1Cl`, the result in assay [1], in assay [2], in [3], in assay [4], in assay [5] and in assay [6] was Active. The outcome in assay [7], in [8], in assay [9], in [10], in assay [11] and in [12] was Active. The result in [13], in assay [14], in assay [15], in assay [16], in assay [17] and in [18] was Active. The outcome (in assay [19]; in the assay on NCI-H23; in assay [20]; in [21]; in [22]; in [23]) was Active. The result (in assay [24]; in assay [25]; at Beclin-1 (Homo sapiens); in assay [26]; in assay [27]; in assay [28]) was Active.
Consider `COc1cc(O)c2c(c1)/C=C/C[C@H](O)[C@H](O)C(=O)/C=C\C[C@H](C)OC2=O`, for which the Activity in [29] came out at 78%.
In the case of `C=CC(=O)Nc1ccccc1Nc1nc(Nc2ccc(N3CCN(C)CC3)cc2)ncc1Cl`, the inhibition in assay [30] was -10%.
